Measured values as given in ChEMBL document CHEMBL1139312, “Synthesis and SAR of 6-chloro-4-fluoroalkylamino-2-heteroaryl-5-(substituted)phenylpyrimidines as anti-cancer agents” (Bioorg Med Chem, 2009).
pIC50: −log10 of the molar value. In brackets after ≈: the same amount, converted by molar mass. Activity calls are given as the source filed them. The rule behind the calls is not given here.

Assays:
COLO 205 = experiment: Antiproliferative activity against human COLO205 cells after 24 hrs by MTS assay; type: functional, cell-based
KB [1] = experiment: Ratio of IC50 for human KB 8.5 cells to IC50 for human KB cells; type: functional
Summary of the method: (§1)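 Resistance ratio: IC50 in KB 8.5 or KB V1 cells divided by IC50 in parental KB cells, each IC50 from 10-concentration duplicate dose–response curves; ratio near 1 means no resistance.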

[2] = Metabolic stability in male Beagle dog liver microsomes at 1 uM after 30 mins; type: ADME, Canis lupus familiaris, Microsome
Summary of the method: (§2)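 Liver microsomes (1 mg/mL) from each species and sex were incubated with compound for 30 min at 37 °C in the presence of NADPH. Read-out was metabolic half-life (t1/2).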

[3] = Metabolic stability in male cynomolgus monkey liver microsomes at 1 uM after 30 mins; type: ADME, Macaca fascicularis, Microsome; summary of the method: as §2
[4] = Aqueous solubility at pH 7.4 by shake flask method; type: physicochemical
[5] = Antiproliferative activity against human KBV1 cells after 3 days by SRB assay; type: functional, cell-based; details: KB-V1, 72 h
[6] = Metabolic stability in male Sprague-Dawley rat liver microsomes at 1 uM after 30 mins; type: ADME, Microsome; summary of the method: as §2
[7] = Metabolic stability in female Sprague-Dawley rat liver microsomes at 1 uM after 30 mins; type: ADME, Microsome; summary of the method: as §2
[8] = Metabolic stability in male human liver microsomes at 1 uM after 30 mins; type: ADME, Microsome; summary of the method: as §2
[9] = Ratio of IC50 for human KBV1 cells to IC50 for human KB cells; type: functional; summary of the method: as §1
[10] = Metabolic stability in female nude mouse liver microsomes at 1 uM after 30 mins; type: ADME, Microsome; summary of the method: as §2
[11] = Volume of distribution in rat; type: ADME, organism-based; details: in vivo
Summary of the method: (§3)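 Rat pharmacokinetic parameters were derived by non-compartmental, model-independent analysis.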

[12] = Antiproliferative activity against human KB 8.5 cells after 3 days by SRB assay; type: functional, cell-based; details: 72 h
[13] = Half life in rat; type: ADME, organism-based; details: in vivo; summary of the method: as §3
KB [14] = experiment: Antiproliferative activity against human KB cells after 3 days by SRB assay; type: functional, cell-based; details: 72 h
[15] = Clearance in rat; type: ADME, organism-based; details: in vivo; summary of the method: as §3
[16] = Bioavailability in rat; type: ADME, organism-based; details: in vivo; summary of the method: as §3
[17] = Induction of tubulin polymerization
LOX = experiment: Antitumor activity against human LOX cells xenografted in Foxn1nu mouse assessed as reduction in tumor growth at 1 to 6 mg/kg, iv; type: functional, organism-based
Summary of the method: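 LOX melanoma cells (2 × 10⁶ per animal) were implanted s.c. in the flank of female NU/NU-Foxn1nu mice, which were staged at about 100 mg tumor mass. Compound was dosed i.v. in 0.9% saline on days 1, 5 and 9 after staging, with a vehicle-only i.v. control. Five mice per group. Relative tumor growth = mean tumor mass on day d / group mean on day 0.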

NCI-H460 = experiment: Antitumor activity against human H460 cells xenografted in Foxn1nu mouse assessed as reduction in tumor growth at 2.5 to 10 mg/kg, po; type: functional, organism-based
Summary of the method: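 Female NU/NU-Foxn1nu mice were injected s.c. in the flank with 1 × 10⁶ H460 cells per animal and staged (randomized) when tumors reached about 100 mg. Compound was given by oral gavage in Klucel on days 0 and 7 after staging. Controls received vehicle only, i.v. Nine animals per group; tumor mass was followed over days.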

`Fc1cc(F)c(-c2c(Cl)nc(-c3ccc4ccccc4n3)nc2NCC(F)(F)F)c(F)c1` showed a pIC50 (COLO 205; Homo sapiens, COLO 205, 24 h) of 6.60.
`Fc1cc(F)c(-c2c(Cl)nc(-c3ccco3)nc2NCC(F)(F)F)c(F)c1` gave a pIC50 (COLO 205; Homo sapiens, COLO 205, 24 h) of 6.63.
Work on `CNCCCOc1cc(F)c(-c2c(Cl)nc(-c3cnccn3)nc2N[C@@H](C)C(F)(F)F)c(F)c1` [listing 1 of 3 here] yielded a pIC50 (COLO 205; Homo sapiens, COLO 205, 24 h) of 8.05.
`Fc1cc(F)c(-c2c(Cl)nc(-c3ncccn3)nc2NCC(F)(F)F)c(F)c1` gave a pIC50 (COLO 205; Homo sapiens, COLO 205, 24 h) of 6.58.
Work on `Fc1cc(F)c(-c2c(Cl)nc(-n3ccnc3)nc2NCC(F)(F)F)c(F)c1` yielded a pIC50 (COLO 205; Homo sapiens, COLO 205, 24 h) of 5.52.
Work on `Fc1cc(F)c(-c2c(Cl)nc(-c3cccs3)nc2NCC(F)(F)F)c(F)c1` yielded a pIC50 (COLO 205; Homo sapiens, COLO 205, 24 h) of 5.46.
For `CNCCCOc1cc(F)c(-c2c(Cl)nc(-c3cnccn3)nc2N[C@@H](C)C(F)(F)F)c(F)c1` [listing 2 of 3 here], the “Ratio IC50” value (KB [1]) was 3.4, the half-life at 1 µM [2] was > 1 h and the half-life at 1 µM [3] was > 1 h. For the same molecule, the solubility thermodynamic [4] was 540 µg/mL (≈ 1070 µM), the pIC50 (COLO 205; colo 205) was 8.16 and the pIC50 [5] was 6.39. The half-life at 1 µM [6] was > 1 h, the half-life at 1 µM [7] was > 1 h and the half-life at 1 µM [8] was > 1 h. The “Ratio IC50” value [9] was 58, the half-life at 1 µM [10] was > 1 h and the Vd [11] was 14 L/kg. It also gave a pIC50 [12] of 7.62, a half-life [13] of 8.6 h and a pIC50 (KB [14]) of 8.15. For the same molecule, the clearance [15] was 21 mL/min/kg and the bioavailability [16] was 100%.
Molecule `CC(=O)O[C@H]1C(=O)[C@@]2(C)[C@H]([C@H](OC(=O)c3ccccc3)[C@]3(O)C[C@H](OC(=O)[C@H](O)[C@@H](NC(=O)c4ccccc4)c4ccccc4)C(C)=C1C3(C)C)[C@]1(OC(C)=O)CO[C@@H]1C[C@@H]2O` [PACLITAXEL] has a pIC50 (COLO 205; Homo sapiens, COLO 205, 24 h) of 8.48 and a pIC50 [5] of 5.70.
For `CNCCCOc1cc(F)c(-c2c(Cl)nc(-n3cccn3)nc2N[C@@H](C)C(F)(F)F)c(F)c1` [listing 1 of 3 here], the “Ratio IC50” value (KB [1]) was 13, the pIC50 [5] was 6.24 and the “Ratio IC50” value [9] was 237. It also gave a pIC50 [12] of 7.49 and a pIC50 (KB [14]) of 8.62.
Work on `Fc1cc(F)c(-c2c(Cl)nc(-c3cccnc3)nc2NCC(F)(F)F)c(F)c1` yielded a pIC50 (COLO 205; Homo sapiens, COLO 205, 24 h) of 5.41.
With `CNCCCOc1cc(F)c(-c2c(Cl)nc(-n3cccn3)nc2N[C@@H](C)C(F)(F)F)c(F)c1` [listing 2 of 3 here] the Activity [17] was “Active”.
`CN(C)CCCCOc1cc(F)c(-c2c(Cl)nc(-c3cnccn3)nc2NCC(F)(F)F)c(F)c1` gave a pIC50 (COLO 205; Homo sapiens, COLO 205, 24 h) of 7.49.
Work on `Fc1cc(F)c(-c2c(Cl)nc(-c3nccc4ccccc34)nc2NCC(F)(F)F)c(F)c1` yielded a pIC50 (COLO 205; Homo sapiens, COLO 205, 24 h) of 5.33.
In the case of `CN(C)CCCOc1cc(F)c(-c2c(Cl)nc(-n3ccnc3)nc2NCC(F)(F)F)c(F)c1`, the pIC50 (COLO 205; Homo sapiens, COLO 205, 24 h) was 6.17.
In the case of `CN(C)CCCOc1cc(F)c(-c2c(Cl)nc(-c3ncccn3)nc2NCC(F)(F)F)c(F)c1`, the pIC50 (COLO 205; Homo sapiens, COLO 205, 24 h) was 7.31.
With `C[C@H](Nc1nc(-c2ccccn2)nc(Cl)c1-c1c(F)cc(F)cc1F)C(F)(F)F` the pIC50 (COLO 205; Homo sapiens, COLO 205, 24 h) was 7.54.
In the case of `C[C@H](Nc1nc(-c2cnccn2)nc(Cl)c1-c1c(F)cc(F)cc1F)C(F)(F)F`, the pIC50 (COLO 205; Homo sapiens, COLO 205, 24 h) was 7.29.
For `C[C@H](Nc1nc(-n2cccn2)nc(Cl)c1-c1c(F)cc(F)cc1F)C(F)(F)F`, the pIC50 (COLO 205; Homo sapiens, COLO 205, 24 h) was 7.72.
In the case of `Fc1cc(F)c(-c2c(Cl)nc(-c3cc4ccccc4cn3)nc2NCC(F)(F)F)c(F)c1`, the pIC50 (COLO 205; Homo sapiens, COLO 205, 24 h) was 6.92.
Molecule `CN(C)CCOc1cc(F)c(-c2c(Cl)nc(-c3cnccn3)nc2NCC(F)(F)F)c(F)c1` has a pIC50 (COLO 205; Homo sapiens, COLO 205, 24 h) of 6.89.
With `CNCCCOc1cc(F)c(-c2c(Cl)nc(-c3ccccn3)nc2N[C@@H](C)C(F)(F)F)c(F)c1` [listing 1 of 3 here] the Activity [17] was “Active”.
For `CN(C)CCCOc1cc(F)c(-c2c(Cl)nc(-c3cnccn3)nc2NCC(F)(F)F)c(F)c1` [listing 1 of 2 here], the “Ratio IC50” value (KB [1]) was 1.2, the pIC50 (COLO 205; colo 205) was 7.66 and the pIC50 [5] was 7.00. For the same molecule, the “Ratio IC50” value [9] was 5, the pIC50 [12] was 7.62 and the pIC50 (KB [14]) was 7.70.
For `CNCCCOc1cc(F)c(-c2c(Cl)nc(-c3ccccn3)nc2N[C@@H](C)C(F)(F)F)c(F)c1` [listing 2 of 3 here], the pIC50 (COLO 205; Homo sapiens, COLO 205, 24 h) was 8.28.
In the case of `Fc1cc(F)c(-c2c(Cl)nc(-c3cnccn3)nc2NCC(F)(F)F)c(F)c1`, the pIC50 (COLO 205; Homo sapiens, COLO 205, 24 h) was 7.08.
For `CNCCCOc1cc(F)c(-c2c(Cl)nc(-c3cnccn3)nc2N[C@@H](C)C(F)(F)F)c(F)c1` [listing 3 of 3 here], the Activity (LOX) was “Active”, the Activity [17] was “Active” and the Activity (NCI-H460) was “Active”.
With `CC[C@]1(O)C[C@H]2CN(CCc3c([nH]c4ccccc34)[C@@](C(=O)OC)(c3cc4c(cc3OC)N(C=O)[C@H]3[C@@](O)(C(=O)OC)[C@H](OC(C)=O)[C@]5(CC)C=CCN6CC[C@]43[C@@H]65)C2)C1` [VINCRISTINE] the pIC50 (COLO 205; Homo sapiens, COLO 205, 24 h) was 8.59, the pIC50 [5] was 5.69 and the “Ratio IC50” value [9] was 925. The pIC50 [12] was 7.24 and the pIC50 (KB [14]) was 8.66.
In the case of `Fc1cc(F)c(-c2c(Cl)nc(-c3ccncc3)nc2NCC(F)(F)F)c(F)c1`, the pIC50 (COLO 205; Homo sapiens, COLO 205, 24 h) was < 5.30.
`Fc1cc(F)c(-c2c(Cl)nc(-c3ccccn3)nc2NCC(F)(F)F)c(F)c1` gave a pIC50 (COLO 205; Homo sapiens, COLO 205, 24 h) of 7.41.
`Fc1cc(F)c(-c2c(Cl)nc(-n3cccn3)nc2NCC(F)(F)F)c(F)c1` gave a pIC50 (COLO 205; Homo sapiens, COLO 205, 24 h) of 7.28.
`CNCCCOc1cc(F)c(-c2c(Cl)nc(-n3cccn3)nc2N[C@@H](C)C(F)(F)F)c(F)c1` [listing 3 of 3 here] gave a pIC50 (COLO 205; Homo sapiens, COLO 205, 24 h) of 8.62.
Work on `CN(C)CCCOc1cc(F)c(-c2c(Cl)nc(-c3cnccn3)nc2NCC(F)(F)F)c(F)c1` [listing 2 of 2 here] yielded a pIC50 (COLO 205; Homo sapiens, COLO 205, 24 h) of 7.74.
With `Cn1ccnc1-c1nc(Cl)c(-c2c(F)cc(F)cc2F)c(NCC(F)(F)F)n1` the pIC50 (COLO 205; Homo sapiens, COLO 205, 24 h) was 7.11.
With `CNCCCOc1cc(F)c(-c2c(Cl)nc(-c3ccccn3)nc2N[C@@H](C)C(F)(F)F)c(F)c1` [listing 3 of 3 here] the pIC50 [5] was 6.37, the “Ratio IC50” value [9] was 68 and the pIC50 [12] was 7.68. The pIC50 (KB [14]) was 8.21.
